# Data: ChEMBL document CHEMBL1131409, “Human telomerase inhibition by regioisomeric disubstituted amidoanthracene-9,10-diones” (J Med Chem, 1998)
# How the values were obtained:
# [1] = target: Telomerase reverse transcriptase (Homo sapiens, UniProt O14746); assay: Inhibitory activity of telomerase was measured using the TRAP assay.
# Summary of the method: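 Cell-free modified TRAP with extracts from exponentially growing A2780 ovarian carcinoma cells. 0.04 μg protein was incubated with TS primer, dNTPs (50 μM each) and [α-32P]dCTP in TRAP buffer (pH 8.3, 68 mM KCl) ± agent, up to 50 μM final, for 20 min at 25 °C. Then 80 °C for 5 min, CX primer plus Taq, 31 PCR cycles. Products read by gel phosphorimaging/autoradiography or filter scintillation counting. IC50 taken as 50% inhibition relative to controls.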
# A2780 = assay: In vitro cytotoxicity against A2780 ovarian cells using the sulforhodamine B(SRB) assay.; type: functional, cell-based; details: Homo sapiens
# Summary of the method: (§1)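 SRB growth assay. 3000–6000 cells were seeded and attached overnight. Agents were dissolved at 500 μM in water and added in quadruplicate at final 0.05, 0.25, 1, 5 and 25 μM. After 96 h, cells were fixed with cold 10% TCA and stained with 0.4% SRB. A540 was expressed as percent of untreated control and the 50% growth-inhibitory concentration was derived.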
# CH1 = assay: In vitro cytotoxicity against CH1 ovarian cells using the sulforhodamine B(SRB) assay.; type: functional, cell-based; details: Homo sapiens; summary of the method: as §1
# SK-OV-3 = assay: In vitro cytotoxicity against SKOV-3 ovarian cells using the sulforhodamine B(SRB) assay.; type: functional, cell-based; details: Homo sapiens; summary of the method: as §1
# Sequence of Telomerase reverse transcriptase (O14746 whole entry): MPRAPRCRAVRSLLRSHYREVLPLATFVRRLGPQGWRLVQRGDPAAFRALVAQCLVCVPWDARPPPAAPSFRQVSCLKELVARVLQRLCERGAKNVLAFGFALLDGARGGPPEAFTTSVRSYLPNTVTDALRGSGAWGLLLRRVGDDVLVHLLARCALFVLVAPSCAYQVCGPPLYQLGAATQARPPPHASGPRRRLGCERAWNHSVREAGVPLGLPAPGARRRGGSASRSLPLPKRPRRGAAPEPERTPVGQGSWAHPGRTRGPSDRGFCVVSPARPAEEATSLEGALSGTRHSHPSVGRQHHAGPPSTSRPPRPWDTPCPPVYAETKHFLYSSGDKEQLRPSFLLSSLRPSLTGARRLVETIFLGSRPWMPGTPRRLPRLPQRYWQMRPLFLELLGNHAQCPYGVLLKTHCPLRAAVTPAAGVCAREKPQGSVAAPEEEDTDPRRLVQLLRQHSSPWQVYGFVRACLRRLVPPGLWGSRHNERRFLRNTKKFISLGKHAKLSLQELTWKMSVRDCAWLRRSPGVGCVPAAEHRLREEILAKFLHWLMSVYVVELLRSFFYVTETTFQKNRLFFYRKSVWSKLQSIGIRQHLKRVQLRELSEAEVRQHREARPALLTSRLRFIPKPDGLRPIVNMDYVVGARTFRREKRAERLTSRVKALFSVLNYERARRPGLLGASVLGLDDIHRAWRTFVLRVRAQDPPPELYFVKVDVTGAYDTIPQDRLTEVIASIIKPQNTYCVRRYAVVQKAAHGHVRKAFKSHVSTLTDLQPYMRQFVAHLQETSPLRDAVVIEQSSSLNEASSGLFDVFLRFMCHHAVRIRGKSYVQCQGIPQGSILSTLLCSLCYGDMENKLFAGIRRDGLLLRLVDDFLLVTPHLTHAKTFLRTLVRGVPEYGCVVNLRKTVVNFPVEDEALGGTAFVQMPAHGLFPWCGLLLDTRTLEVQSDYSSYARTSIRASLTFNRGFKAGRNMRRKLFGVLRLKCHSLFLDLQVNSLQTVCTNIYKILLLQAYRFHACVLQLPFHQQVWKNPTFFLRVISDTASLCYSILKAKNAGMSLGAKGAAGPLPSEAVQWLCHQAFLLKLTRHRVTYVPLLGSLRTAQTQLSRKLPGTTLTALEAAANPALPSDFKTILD
IC50 [1],SMILES,IC50 (A2780),IC50 (CH1),IC50 (SK-OV-3)
7000 nM,C[N+](C)(C)CCC(=O)Nc1ccc(NC(=O)CC[N+](C)(C)C)c2c1C(=O)c1ccccc1C2=O,,,
,CCN(CC)CCC(=O)Nc1ccc(NC(=O)CCN(CC)CC)c2c1C(=O)c1ccccc1C2=O,200 nM,260 nM,1400 nM
13200 nM,C[N+]1(CCC(=O)Nc2cccc3c2C(=O)c2cccc(NC(=O)CC[N+]4(C)CCOCC4)c2C3=O)CCOCC1,1900 nM,1800 nM,2900 nM
5000 nM,C[N+]1(CCC(=O)Nc2ccc(NC(=O)CC[N+]3(C)CCCC3)c3c2C(=O)c2ccccc2C3=O)CCCC1,1500 nM,4500 nM,37000 nM
,O=C(CCN1CCCC1)Nc1cccc2c1C(=O)c1cccc(NC(=O)CCN3CCCC3)c1C2=O,320 nM,360 nM,530 nM
,C[N+]1(CCC(=O)Nc2ccc3c(c2)C(=O)c2ccc(NC(=O)CC[N+]4(C)CCCC4)cc2C3=O)CCCC1,560 nM,1350 nM,2000 nM
> 50000 nM,O=C(CCN1CCOCC1)Nc1cccc2c1C(=O)c1c(NC(=O)CCN3CCOCC3)cccc1C2=O,> 25000 nM,21500 nM,> 25000 nM
8200 nM,C[N+]1(CCC(=O)Nc2cccc3c2C(=O)c2c(NC(=O)CC[N+]4(C)CCCC4)cccc2C3=O)CCCC1,600 nM,1680 nM,5000 nM
3100 nM,CC[N+](C)(CC)CCC(=O)Nc1ccc(NC(=O)CC[N+](C)(CC)CC)c2c1C(=O)c1ccccc1C2=O,4250 nM,6300 nM,> 25000 nM
8600 nM,C[N+]1(CCC(=O)Nc2cccc3c2C(=O)c2cccc(NC(=O)CC[N+]4(C)CCCCC4)c2C3=O)CCCCC1,2000 nM,2100 nM,8300 nM
3700 nM,O=C(CCN1CCCCC1)Nc1cccc2c1C(=O)c1c(NC(=O)CCN3CCCCC3)cccc1C2=O,540 nM,1950 nM,2350 nM
> 50000 nM,O=C(CCN1CCOCC1)Nc1cccc2c1C(=O)c1cccc(NC(=O)CCN3CCOCC3)c1C2=O,> 25000 nM,> 25000 nM,> 25000 nM
10000 nM,C[N+]1(CCC(=O)Nc2cccc3c2C(=O)c2c(NC(=O)CC[N+]4(C)CCOCC4)cccc2C3=O)CCOCC1,510 nM,580 nM,2600 nM
2700 nM,CCN(CC)CCC(=O)Nc1cccc2c1C(=O)c1cccc(NC(=O)CCN(CC)CC)c1C2=O,320 nM,320 nM,620 nM
14500 nM,C[N+](C)(C)CCC(=O)Nc1ccc2c(c1)C(=O)c1cc(NC(=O)CC[N+](C)(C)C)ccc1C2=O,440 nM,1300 nM,4000 nM
2000 nM,O=C(CCN1CCCC1)Nc1ccc2c(c1)C(=O)c1cc(NC(=O)CCN3CCCC3)ccc1C2=O,1200 nM,1800 nM,2300 nM
2300 nM,O=C(CCN1CCCCC1)Nc1cccc2c1C(=O)c1cccc(NC(=O)CCN3CCCCC3)c1C2=O,435 nM,420 nM,820 nM
6400 nM,CN(C)CCC(=O)Nc1cccc2c1C(=O)c1c(NC(=O)CCN(C)C)cccc1C2=O,330 nM,1350 nM,1650 nM
16500 nM,C[N+]1(CCC(=O)Nc2ccc3c(c2)C(=O)c2cc(NC(=O)CC[N+]4(C)CCOCC4)ccc2C3=O)CCOCC1,520 nM,1100 nM,2950 nM
7500 nM,CC[N+](C)(CC)CCC(=O)Nc1cccc2c1C(=O)c1c(NC(=O)CC[N+](C)(CC)CC)cccc1C2=O,550 nM,1650 nM,4600 nM
13200 nM,C[N+](C)(C)CCC(=O)Nc1cccc2c1C(=O)c1cccc(NC(=O)CC[N+](C)(C)C)c1C2=O,1700 nM,1750 nM,5800 nM

IC50 [1],SMILES,IC50 (A2780),IC50 (CH1),IC50 (SK-OV-3)
4200 nM,CCN(CC)CCC(=O)Nc1cccc2c1C(=O)c1c(NC(=O)CCN(CC)CC)cccc1C2=O,640 nM,5300 nM,5200 nM
,CC[N+](C)(CC)CCC(=O)Nc1ccc2c(c1)C(=O)c1ccc(NC(=O)CC[N+](C)(CC)CC)cc1C2=O,2100 nM,1900 nM,6400 nM
16000 nM,C[N+]1(CCC(=O)Nc2ccc3c(c2)C(=O)c2cc(NC(=O)CC[N+]4(C)CCCC4)ccc2C3=O)CCCC1,480 nM,1600 nM,4700 nM
7800 nM,C[N+]1(CCC(=O)Nc2ccc3c(c2)C(=O)c2cc(NC(=O)CC[N+]4(C)CCCCC4)ccc2C3=O)CCCCC1,180 nM,1050 nM,2200 nM
,O=C(CCN1CCOCC1)Nc1ccc2c(c1)C(=O)c1ccc(NC(=O)CCN3CCOCC3)cc1C2=O,> 25000 nM,14000 nM,> 25000 nM
7800 nM,C[N+]1(CCC(=O)Nc2cccc3c2C(=O)c2c(NC(=O)CC[N+]4(C)CCCCC4)cccc2C3=O)CCCCC1,520 nM,1120 nM,4600 nM
1800 nM,O=C(CCN1CCCC1)Nc1ccc2c(c1)C(=O)c1ccc(NC(=O)CCN3CCCC3)cc1C2=O,39000 nM,49000 nM,38000 nM
8800 nM,C[N+]1(CCC(=O)Nc2cccc3c2C(=O)c2cccc(NC(=O)CC[N+]4(C)CCCC4)c2C3=O)CCCC1,2200 nM,2250 nM,10000 nM
16800 nM,CC[N+](C)(CC)CCC(=O)Nc1cccc2c1C(=O)c1cccc(NC(=O)CC[N+](C)(CC)CC)c1C2=O,1900 nM,2050 nM,10000 nM
,O=C(CCN1CCCC1)Nc1ccc(NC(=O)CCN2CCCC2)c2c1C(=O)c1ccccc1C2=O,2.5 nM,19 nM,390 nM
3500 nM,CCN(CC)CCC(=O)Nc1ccc2c(c1)C(=O)c1ccc(NC(=O)CCN(CC)CC)cc1C2=O,2350 nM,3150 nM,3150 nM
1300 nM,CN(C)CCC(=O)Nc1cccc2c1C(=O)c1cccc(NC(=O)CCN(C)C)c1C2=O,350 nM,370 nM,620 nM
4400 nM,C[N+](C)(C)CCC(=O)Nc1cccc2c1C(=O)c1c(NC(=O)CC[N+](C)(C)C)cccc1C2=O,530 nM,1400 nM,2200 nM
> 20000 nM,CC[N+](C)(CC)CCC(=O)Nc1ccc2c(c1)C(=O)c1cc(NC(=O)CC[N+](C)(CC)CC)ccc1C2=O,330 nM,1130 nM,2000 nM
,O=C(CCN1CCCC1)Nc1cccc2c1C(=O)c1c(NC(=O)CCN3CCCC3)cccc1C2=O,295 nM,1280 nM,1200 nM
4100 nM,CN(C)CCC(=O)Nc1ccc2c(c1)C(=O)c1ccc(NC(=O)CCN(C)C)cc1C2=O,,,
3100 nM,O=C(CCN1CCCCC1)Nc1ccc2c(c1)C(=O)c1cc(NC(=O)CCN3CCCCC3)ccc1C2=O,480 nM,3150 nM,3700 nM
4700 nM,CN(C)CCC(=O)Nc1ccc2c(c1)C(=O)c1cc(NC(=O)CCN(C)C)ccc1C2=O,2100 nM,4400 nM,4150 nM
4300 nM,CCN(CC)CCC(=O)Nc1ccc2c(c1)C(=O)c1cc(NC(=O)CCN(CC)CC)ccc1C2=O,2100 nM,4600 nM,7200 nM
> 50000 nM,O=C(CCN1CCOCC1)Nc1ccc2c(c1)C(=O)c1cc(NC(=O)CCN3CCOCC3)ccc1C2=O,5300 nM,7500 nM,> 100000 nM
